Data on 1 molecule can be found in ChEMBL document CHEMBL1177650, “Synthesis, structural elucidation and in vitro antiparasitic activity against Trypanosoma cruzi and Leishmania chagasi parasites of novel tetrahydro-1-benzazepine derivatives” (Bioorg Med Chem, 2010).

Series [1] has as its system Leishmania chagasi. The series can be described thus: Antileishmanial activity against Leishmania chagasi MHOM/BR/74/PP75 amastigotes infected in human THP1 cells after 5 days by Giemsa staining. The format is functional, organism-based. Conditions: MHOM/BR/74/PP75, THP-1, 120 h. The method, boiled down: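 THP-1 cells (RPMI, 5% hiSBF, 37 °C, 5% CO2) transformed, then infected 24 h with late-phase L. chagasi promastigotes at parasite:cell 10:1. Treated with compound dilutions (top 100 μM) 5 days at 37 °C, 5% CO2, medium changed once after 3 days. Infected cells counted per 300 cells on methanol-fixed Giemsa slides; IC50/IC90 by sigmoidal regression; triplicates, repeated twice.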

The test system of series [2] is Trypanosoma cruzi. The series can be described thus: Antitrypanosomal activity against Trypanosoma cruzi 320I01 epimastigotes after 72 hrs by haemocytometry. The format is functional, organism-based. Conditions: 320I01, 72 h. The method, boiled down:
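Late-phase T. cruzi epimastigotes cultured in LIT medium with hiFCS at 28 °C; threefold serial dilutions (0.3–100 μM) for 72 h at 28 °C, untreated controls. Parasites counted in a haemocytometer; IC50/IC90 by sigmoidal regression; each concentration in triplicate, two experiments.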

For series [3], the system named is Trypanosoma cruzi. The series is described as follows: Antitrypanosomal activity against Trypanosoma cruzi 320I01 amastigotes infected in african green monkey Vero cells after 5 days by Giemsa staining. The class given is functional, organism-based. Conditions: 320I01, Vero, 120 h. The method, boiled down:
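Vero cells (RPMI, 5% hiSBF, 37 °C, 5% CO2) infected 24 h with tissue-derived T. cruzi trypomastigotes at parasite:cell 10:1. Compound dilutions (top 100 μM) applied 5 days at 37 °C, 5% CO2, medium changed once at day 3. Infected cells scored per 300 cells on methanol-fixed Giemsa preparations; IC50/IC90 by sigmoidal regression; triplicates, two experiments.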

Series [4] in a line: Cytotoxicity against african green monkey Vero cells after 72 hrs by MTT assay. The class given is cell-based. Conditions: chlorocebus sabaeus. The method, boiled down: (§1)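 Vero or transformed THP-1 cells incubated with compound (0.3–300 μM) 72 h at 37 °C, 5% CO2; untreated controls. MTT read-out, formazan OD at 580 nm; % cytotoxicity = 100 × (OD control − OD treated)/OD control. CC50/CC90 by sigmoidal regression; triplicates, repeated twice. DMSO stocks 100× concentrated, diluted in medium.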
(In general: Tetrazolium dyes change colour on reduction, which living cells bring about.)

Series [5] in a line: Selectivity index, CC50 for human THP1 cells to IC50 for Leishmania chagasi MHOM/BR/74/PP75 amastigotes. The format is functional, THP-1. The method, boiled down:
(§2)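 Selectivity index computed as CC50 in THP-1 cells divided by IC50 against the L. chagasi stage named in the line.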

Series [6] in a line: Selectivity index, CC50 for african green monkey Vero cells to IC50 for Trypanosoma cruzi 320I01 epimastigote. The class given is functional. The method, boiled down: (§3)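 Selectivity index computed as CC50 in Vero cells divided by IC50 against the T. cruzi stage named in the line.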
Series [7] can be described thus: Selectivity index, CC50 for human THP1 cells to IC50 for Leishmania chagasi MHOM/BR/74/PP75 promastigotes. The format is functional, THP-1. The method, boiled down:
as §2

A short description of series [8]: Selectivity index, CC50 for african green monkey Vero cells to IC50 for Trypanosoma cruzi 320I01 amastigotes. The format is functional. The method, boiled down: as §3
The nature of series [9]: Cytotoxicity against human THP1 cells after 72 hrs by MTT assay. The format is cell-based. Conditions: THP-1 cells. The method, boiled down: as §1
Series [10] relates to Leishmania chagasi. The series is described as follows: Antileishmanial activity against Leishmania chagasi MHOM/BR/74/PP75 promastigotes after 72 hrs by haemocytometry. The class given is functional, organism-based. Conditions: MHOM/BR/74/PP75, 72 h. The method, boiled down:
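Late-phase L. chagasi promastigotes, grown at 28 °C in RPMI 1640 with hemin, HEPES and 10% hiSBF, exposed to threefold serial dilutions (0.3–100 μM) for 72 h at 28 °C; untreated controls. Growth inhibition from haemocytometer counts; IC50/IC90 by sigmoidal regression; triplicates, repeated twice.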

For the molecule `c1ccc([C@@H]2C[C@@H]3Cc4ccccc4N2O3)cc1` (relative stereo), the IC50 in the series on Leishmania chagasi [1], in the series with Trypanosoma cruzi [2], in the series on Trypanosoma cruzi [3] and in the series on Leishmania chagasi [10] was above 100 µM each time. For the same molecule, the IC90 with Leishmania chagasi [1], with Trypanosoma cruzi [2], with Trypanosoma cruzi [3] and with Leishmania chagasi [10] was above 100 µM throughout. For the same molecule, the 50% cytotoxic concentration (CC50) at 72 h in [4] and in [9] was above 300 µM in each case. Moreover, the CC90 at 72 h in series [4] and in series [9] was above 300 µM each time. The “Selectivity Index” value in [5], in [6], in [7] and in series [8] was above 3 in each case.
